ERp5 inh – inhibitors of human ERp5; ERp5 insulin aggregation, absorbance 650 nm, 90 min; inhibition, % at 9.99 µM; hit rate 0.05% among 350,000;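 active = mean replicate inhibition above about 25%, with every replicate also reaching it, limit read from the data, passing the limit was not always enough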
CAL PDZ FP-1 – inhibitors of human CAL PDZ peptide binding; purified CAL PDZ, TMR-peptide fluorescence polarization, 1 h; inhibition, % at 24.9 µM; hit rate 0.92% among 300,000;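 active = mean inhibition of at least 30% with at least half of replicates also reaching 30%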;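 also: 0% = DMSO neutral control and 100% = excess unlabeled competitor peptide PRC23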
Rin1-Abl PPI inh – inhibitors of human Rin1-Abl protein interaction. P00519+Q13671. TR-FRET Rin1/Abl binding, biochemical. inhibition, % at 7.35 µM. hit rate 0.4% among 360,000; in the data active = inhibition above about 5%, passing the limit was not always enough
PDI turbidity – blocks human protein disulfide isomerase activity | hit rate 0.052% among 350,000 | inhibition, % at 10 µM | AID 588391 | PDI insulin aggregation turbidity, A650, 90 min | P07237;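 active = mean inhibition across replicates of 30% or more, whatever share of single replicates reach that level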
ERAP1 HTS inh – blocks human ERAP1 aminopeptidase activity. recombinant ERAP1, Leu-AMC fluorescence, 60 min. hit rate 0.15% among 340,000. inhibition, % at 10.7 µM;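 active = mean replicate inhibition of at least 30%, or all replicates individually reaching that 30% level; inactive = mean below 30% and not every replicate reaching it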;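 also: 0% = neutral control wells and 100% = L-leucinethiol positive control wells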
CAL PDZ FP-2 – inhibitors of human CAL PDZ peptide binding | Q9HD26 | purified CAL PDZ, TMR-peptide fluorescence polarization, 1 h | inhibition, % at 20 µM | hit rate 0.02% among 330,000 | AID 504414;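 active = highest replicate inhibition of at least 40%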;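 also: plate controls were DMSO neutral control wells for no effect and unlabeled competitor peptide control wells for full effect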
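Assay system – tagged CAL PDZ protein CerCALP, purified · Timing – 1 h at RT · Compound – single point, 20 µM · Measured by – fluorescence polarization from S- and P-plane intensities, G-factor corrected · Evaluation – inhibition from polarization loss · Probe or stimulus – TMR reporter peptide T*-PRC34 · Buffer or medium – pH 7.4 phosphate-saline buffer, reducing agent, detergent, IgG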
The depositor's hits bear a star; nt = no result shown; ! = not confirmed by another sample. Shown are actives, neighbours in structure and some others; about 1.1% of the full set was active somewhere.

SMILES	ERp5 inh	CAL PDZ FP-1	Rin1-Abl PPI inh	PDI turbidity	ERAP1 HTS inh	CAL PDZ FP-2
COc1cccc2cc(-c3nc4ccccc4[nH]3)c(=O)oc12	-1	1	-6	-1	1	-1
CCOc1ccccc1CN1CCC(n2nccc2NC(=O)C2CCCC2)CC1	-4	5	-1	4	0	112*
CCC(=O)N[C@H]1CC[C@@H](CC(=O)NCCN2CCCCC2)O[C@H]1CO	1	nt	nt	nt	2	nt
CCCCNC(=O)c1ccccc1NS(=O)(=O)c1ccc2c(c1)OCCO2	2	-3	-1	14	0	-1
COc1ccc(Cl)c(Cn2c(NCc3ccco3)nc3c2c(=O)n(C)c(=O)n3C)c1	nt	-6	11*	-3	nt	0
C[C@@H]1CCCCO[C@H](CN(C)C(=O)Nc2ccc(F)cc2)[C@H](C)CN([C@H](C)CO)C(=O)c2cc(NS(=O)(=O)c3cn(C)cn3)ccc2O1	12	nt	nt	nt	-1	nt
CC(=O)Nc1cccc(-c2ccnc3c2CC(C(=O)NCc2ccc(F)c(F)c2)O3)c1 (centres undefined)	-9	nt	1	-3	-2	nt
C[C@H](CO)N1C[C@H](C)[C@H](CN(C)C(=O)Nc2ccccc2)OCCCC[C@H](C)Oc2ccc(NC(=O)NC3CCCCC3)cc2C1=O	1	nt	nt	nt	1	nt
COc1ccc(NC(=O)N(C)C[C@H]2OCCCC[C@H](C)Oc3ccc(NC(=O)NC(C)C)cc3C(=O)N([C@H](C)CO)C[C@@H]2C)cc1	-2	nt	nt	nt	2	nt
CCn1c(SCC(=O)NC2CCCCC2)nc2ccccc2c1=O	-2	0	2	-1	55*	-1
C=CC[N+](C)(C)CCCNC(=O)/C=N/O	-8	-1	-1	-14	69*	0
Cc1noc(C)c1S(=O)(=O)Nc1ccc2c(c1)C(=O)N([C@@H](C)CO)C[C@@H](C)[C@H](CN(C)Cc1ccncc1)O2	9	nt	nt	nt	2	nt
CCCCc1ncc(CN2CCC(n3nccc3NC(=O)c3ccccc3OC)CC2)[nH]1	0	111*	-1	7	-2	0
Cc1ccc(/C(=N\S(=O)(=O)c2ccc(Br)cc2)Nc2ccccc2C)cc1	-5	65*	0	-4	-8	-1
CCc1ccc(C(=O)NNC(=O)c2n[nH]c(=O)c3ccccc23)cc1	9	-3	-4	2	1	0
COc1ccc(S(=O)(=O)Nc2ccc3c(c2)C(=O)N([C@H](C)CO)C[C@@H](C)[C@@H](CN(C)Cc2ccc(Cl)c(Cl)c2)OCCCC[C@H](C)O3)cc1	-8	nt	nt	nt	0	nt
CCCC(=O)Nc1cc(S(=O)(=O)N2CCCCC2)ccc1N1CCOCC1	13	59*	2	8	-3	0
CCn1cc(CNC(=O)c2ccc(OC3CCN(Cc4ccccn4)CC3)cc2)cn1	8	-4	4	-25	-4	0
C[C@H]1CN([C@@H](C)CO)C(=O)c2cc(C#CCc3ccccc3)cnc2O[C@@H]1CN(C)Cc1cccc(C(=O)O)c1	-1	nt	nt	nt	0	nt
O=[N+]([O-])c1cc(CN2CCCC2)c2cccnc2c1O	nt	-2	52*	-1	nt	0
C=CCNc1oc(-c2cccs2)nc1S(=O)(=O)c1ccccc1	-2	39*	-2	-3	0	4
C[C@@H]1CN([C@@H](C)CO)C(=O)c2cccc(NC(=O)c3cnccn3)c2O[C@@H]1CN(C)Cc1ccc(Cl)c(Cl)c1	1	nt	nt	nt	-2	nt
C[C@@H]1CN([C@H](C)CO)C(=O)c2cc(NC(=O)Nc3ccc(C(F)(F)F)cc3)ccc2O[C@@H]1CN(C)S(=O)(=O)c1ccc(F)cc1	29*	nt	nt	nt	-3	nt
CC(C)Cc1nnc(NC(=O)c2cc3c(s2)CCC3)s1	6	45*	-1	-32	4	-1
O=S(=O)(NCc1ccccc1)c1ccc(Cl)cc1	nt	-8	-2	5	nt	0
Cc1cc(=O)c(C(=O)O)nn1-c1cccc(C(F)(F)F)c1	3	73*	-1	-2	-4	0
NC(=O)c1ccc(-c2nnc(Nc3ccc(S(N)(=O)=O)cc3)c3ccccc23)cc1	6	66*	3	-1	-2	nt
COc1ccc2c3c([nH]c2c1)[C@H](CO)N(C(=O)C1CCCC1)CC31CCN(C(=O)NC(C)C)CC1	5	nt	nt	nt	3	nt
CCC(=O)N1CCCc2cc(S(=O)(=O)N3CCN(C4CCCCC4)CC3)ccc21	nt	42*	-2	7	nt	nt
